Measurements: ChEMBL document CHEMBL5108089, “Structure-based discovery of potent inhibitors of Axl: design, synthesis, and biological evaluation” (RSC Med Chem, 2022)
Active and inactive are the calls of the source. The calls are words filed in the database; no cut-off is given here.

How the values were obtained:
[1] = Metabolic stability in human liver microsomes assessed as half-life preincubated for 10 mins followed by NADPH addition and measured upto 60 mins by LC-MS/MS analysis; assay type: ADME, Microsome; settings: time < 70 min
PC-3 = experiment: Antiproliferative activity against human PC-3 cells assessed as inhibition of cell growth incubated for 72 hrs by CCK-8 assay; assay type: functional
U-87 MG = experiment: Antiproliferative activity against human U87 cells assessed as inhibition of cell growth incubated for 72 hrs by CCK-8 assay; assay type: functional, U-87MG ATCC
HeLa = experiment: Antiproliferative activity against human HeLa cells assessed as inhibition of cell growth incubated for 72 hrs by CCK-8 assay; assay type: functional
MGC-803 = experiment: Antiproliferative activity against human MGC-803 cells assessed as inhibition of cell growth incubated for 72 hrs by CCK-8 assay; assay type: functional
SNU-16 = experiment: Antiproliferative activity against human SNU-16 cells assessed as inhibition of cell growth incubated for 72 hrs by CCK-8 assay; assay type: functional
Method in brief: (§1)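 8000 cells/well. Test compound was serially diluted from a 10 uM top concentration and staurosporine from 1 uM. CC50 and maximum % inhibition are reported.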

[2] = Metabolic stability in rat liver microsomes assessed as intrinsic clearance preincubated for 10 mins followed by NADPH addition and measured upto 60 mins by LC-MS/MS analysis; assay type: ADME, Microsome; settings: time < 70 min, read-out: CLH
FaDu = experiment: Antiproliferative activity against human FaDu cells assessed as inhibition of cell growth incubated for 72 hrs by CCK-8 assay; assay type: functional
KYSE-510 = experiment: Antiproliferative activity against human KYSE-510 cells assessed as inhibition of cell growth incubated for 72 hrs by CCK-8 assay; assay type: functional
NAMALVA = experiment: Antiproliferative activity against human NAMALVA cells assessed as inhibition of cell growth incubated for 72 hrs by CCK-8 assay; assay type: functional
Method in brief: (§2)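 Plated at 10000 cells/well. Dose series topped at 10 uM for test compound and at 1 uM for the staurosporine reference. Read-outs were CC50 and maximum % inhibition.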

[3] = target: Tyrosine-protein kinase receptor UFO (Homo sapiens) (UniProt P30530); experiment: Inhibition of Axl (unknown origin) a 1 uM relative to control
Method in brief: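 Ran 40 min at room temperature, stopped with 0.5% phosphoric acid, then filter-bound, washed and scintillation-counted. Inhibition was calculated as 100 − activity (%), given as mean ±SD.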

[4] = Antiproliferative activity against human T.Tn cells assessed as inhibition of cell growth incubated for 72 hrs by CCK-8 assay; assay type: functional
A549 = experiment: Antiproliferative activity against human A549 cells assessed as inhibition of cell growth incubated for 72 hrs by CCK-8 assay; assay type: functional
[5] = target: Tyrosine-protein kinase TXK (Homo sapiens) (UniProt P42681); experiment: Inhibition of Txk (unknown origin) at 1 uM relative to control
[6] = target: Vascular endothelial growth factor receptor 2 (Homo sapiens) (UniProt P35968); experiment: Inhibition of KDR (unknown origin) at 1 uM relative to control
A-375 = experiment: Antiproliferative activity against human A-375 cells assessed as inhibition of cell growth incubated for 72 hrs by CCK-8 assay; assay type: functional
HEL 92.1.7 = experiment: Antiproliferative activity against human HEL 92.1.7 cells assessed as inhibition of cell growth incubated for 72 hrs by CCK-8 assay; assay type: functional; method in brief: as §1
OVCAR-3 = experiment: Antiproliferative activity against human OVCAR-3 cells assessed as inhibition of cell growth incubated for 72 hrs by CCK-8 assay; assay type: functional
MSTO-211H = experiment: Antiproliferative activity against human MSTO-211H cells assessed as inhibition of cell growth incubated for 72 hrs by CCK-8 assay; assay type: functional
HT-29 = experiment: Antiproliferative activity against human HT-29 cells assessed as inhibition of cell growth incubated for 72 hrs by CCK-8 assay; assay type: functional
[7] = Half-life in Sprague-Dawley rat at 5 mg/kg, po measured upto 24 hrs by LC-MS/MS analysis; assay type: ADME, organism-based; settings: in vivo
NCI-H2052 = experiment: Antiproliferative activity against human NCI-H2052 cells assessed as inhibition of cell growth incubated for 72 hrs by CCK-8 assay; assay type: functional
[8] = Antiproliferative activity against human NCI-H1954 cells assessed as inhibition of cell growth incubated for 72 hrs by CCK-8 assay; assay type: functional
[9] = Oral bioavailability in Sprague-Dawley rat at 5 mg/kg measured upto 24 hrs by LC-MS/MS analysis; assay type: ADME, organism-based; settings: in vivo
[10] = Clearance in Sprague-Dawley rat at 1 mg/kg, iv measured upto 24 hrs by LC-MS/MS analysis; assay type: ADME, organism-based; settings: in vivo
[11] = Metabolic stability in rat liver microsomes assessed as half-life preincubated for 10 mins followed by NADPH addition and measured upto 60 mins by LC-MS/MS analysis; assay type: ADME, Microsome; settings: time < 70 min
[12] = Cmax in Sprague-Dawley rat at 1 mg/kg, iv measured upto 24 hrs by LC-MS/MS analysis; assay type: ADME, organism-based; set-up: time < 24 hrs, dose 1 mg/kg, route iv; settings: in vivo
MOLM-13 = experiment: Antiproliferative activity against human MOLM-13 cells assessed as inhibition of cell growth incubated for 72 hrs by CCK-8 assay; assay type: functional
HCC827 = experiment: Antiproliferative activity against human HCC827 cells assessed as inhibition of cell growth incubated for 72 hrs by CCK-8 assay; assay type: functional
BXPC-3 = experiment: Antiproliferative activity against human BXPC-3 cells assessed as inhibition of cell growth incubated for 72 hrs by CCK-8 assay; assay type: functional
[13] = target: Tyrosine-protein kinase Mer (Homo sapiens) (UniProt Q12866); experiment: Inhibition of Mer (unknown origin) at 1 uM
SNU-5 = experiment: Antiproliferative activity against human SNU-5 cells assessed as inhibition of cell growth incubated for 72 hrs by CCK-8 assay; assay type: functional; method in brief: as §2
COLO 205 = experiment: Antiproliferative activity against human COLO 205 cells assessed as inhibition of cell growth incubated for 72 hrs by CCK-8 assay; assay type: functional
[14] = Half-life in Sprague-Dawley rat at 1 mg/kg, iv measured upto 24 hrs by LC-MS/MS analysis; assay type: ADME, organism-based; settings: in vivo
[15] = target: Proto-oncogene tyrosine-protein kinase receptor Ret (Homo sapiens) (UniProt P07949); experiment: Inhibition of Ret (unknown origin) at 1 uM relative to control
Calu-3 = experiment: Antiproliferative activity against human Calu-3 cells assessed as inhibition of cell growth incubated for 72 hrs by CCK-8 assay; assay type: functional; method in brief: as §2
Hep 3B2 = experiment: Antiproliferative activity against human Hep 3B2.1-7 cells assessed as inhibition of cell growth incubated for 72 hrs by CCK-8 assay; assay type: functional; settings: Hep3B
NCI-H226 = experiment: Antiproliferative activity against human NCI-H226 cells assessed as inhibition of cell growth incubated for 72 hrs by CCK-8 assay; assay type: functional
EVSA-T = experiment: Antiproliferative activity against human EVSA-T cells assessed as inhibition of cell growth incubated for 72 hrs by CCK-8 assay; assay type: functional
KU812 cell line = experiment: Antiproliferative activity against human KU812 cells assessed as inhibition of cell growth incubated for 72 hrs by CCK-8 assay; assay type: functional; method in brief: as §2
HepG2 = experiment: Antiproliferative activity against human HepG2 cells assessed as inhibition of cell growth incubated for 72 hrs by CCK-8 assay; assay type: functional
[16] = target: Hepatocyte growth factor receptor (Homo sapiens) (UniProt P08581); experiment: Inhibition of Met (unknown origin) at 1 uM relative to control
Chain of Hepatocyte growth factor receptor (Homo sapiens) (P08581 whole entry): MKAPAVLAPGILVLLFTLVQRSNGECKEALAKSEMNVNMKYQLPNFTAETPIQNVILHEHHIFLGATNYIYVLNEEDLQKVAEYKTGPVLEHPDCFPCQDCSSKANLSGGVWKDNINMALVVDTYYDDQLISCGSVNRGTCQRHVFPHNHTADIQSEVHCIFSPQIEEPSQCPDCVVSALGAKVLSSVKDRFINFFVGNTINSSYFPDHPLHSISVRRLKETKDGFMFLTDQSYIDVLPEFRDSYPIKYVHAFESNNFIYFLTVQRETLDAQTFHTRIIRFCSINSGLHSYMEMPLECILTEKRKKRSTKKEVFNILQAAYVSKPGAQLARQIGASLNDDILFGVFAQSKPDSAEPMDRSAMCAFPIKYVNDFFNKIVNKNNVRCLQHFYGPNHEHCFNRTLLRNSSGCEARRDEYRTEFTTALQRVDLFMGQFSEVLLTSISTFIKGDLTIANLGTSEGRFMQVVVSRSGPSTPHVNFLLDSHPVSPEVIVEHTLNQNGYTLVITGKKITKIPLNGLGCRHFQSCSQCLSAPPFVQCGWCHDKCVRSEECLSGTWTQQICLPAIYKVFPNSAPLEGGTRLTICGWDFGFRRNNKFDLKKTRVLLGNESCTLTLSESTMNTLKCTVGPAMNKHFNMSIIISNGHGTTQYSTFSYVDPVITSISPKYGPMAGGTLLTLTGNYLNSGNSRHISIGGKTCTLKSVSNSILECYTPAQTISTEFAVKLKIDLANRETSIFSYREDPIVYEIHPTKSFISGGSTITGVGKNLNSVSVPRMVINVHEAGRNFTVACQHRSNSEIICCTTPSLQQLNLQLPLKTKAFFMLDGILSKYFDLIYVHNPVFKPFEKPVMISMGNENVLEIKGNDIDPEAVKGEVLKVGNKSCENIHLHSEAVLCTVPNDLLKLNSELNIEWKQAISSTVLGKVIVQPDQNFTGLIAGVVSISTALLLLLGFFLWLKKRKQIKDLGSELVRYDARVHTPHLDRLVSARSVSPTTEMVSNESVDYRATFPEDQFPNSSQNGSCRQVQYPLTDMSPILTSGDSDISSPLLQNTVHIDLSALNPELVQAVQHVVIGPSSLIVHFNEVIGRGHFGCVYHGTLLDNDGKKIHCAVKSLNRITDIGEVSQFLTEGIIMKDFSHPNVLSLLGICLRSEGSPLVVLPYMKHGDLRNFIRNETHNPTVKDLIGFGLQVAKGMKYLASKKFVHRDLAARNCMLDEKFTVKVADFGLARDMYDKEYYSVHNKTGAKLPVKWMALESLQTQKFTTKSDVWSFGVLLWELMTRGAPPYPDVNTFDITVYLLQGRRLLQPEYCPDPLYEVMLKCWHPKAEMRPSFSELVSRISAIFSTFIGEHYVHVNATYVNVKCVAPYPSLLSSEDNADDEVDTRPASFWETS

Chain of Proto-oncogene tyrosine-protein kinase receptor Ret (Homo sapiens) (P07949 whole entry): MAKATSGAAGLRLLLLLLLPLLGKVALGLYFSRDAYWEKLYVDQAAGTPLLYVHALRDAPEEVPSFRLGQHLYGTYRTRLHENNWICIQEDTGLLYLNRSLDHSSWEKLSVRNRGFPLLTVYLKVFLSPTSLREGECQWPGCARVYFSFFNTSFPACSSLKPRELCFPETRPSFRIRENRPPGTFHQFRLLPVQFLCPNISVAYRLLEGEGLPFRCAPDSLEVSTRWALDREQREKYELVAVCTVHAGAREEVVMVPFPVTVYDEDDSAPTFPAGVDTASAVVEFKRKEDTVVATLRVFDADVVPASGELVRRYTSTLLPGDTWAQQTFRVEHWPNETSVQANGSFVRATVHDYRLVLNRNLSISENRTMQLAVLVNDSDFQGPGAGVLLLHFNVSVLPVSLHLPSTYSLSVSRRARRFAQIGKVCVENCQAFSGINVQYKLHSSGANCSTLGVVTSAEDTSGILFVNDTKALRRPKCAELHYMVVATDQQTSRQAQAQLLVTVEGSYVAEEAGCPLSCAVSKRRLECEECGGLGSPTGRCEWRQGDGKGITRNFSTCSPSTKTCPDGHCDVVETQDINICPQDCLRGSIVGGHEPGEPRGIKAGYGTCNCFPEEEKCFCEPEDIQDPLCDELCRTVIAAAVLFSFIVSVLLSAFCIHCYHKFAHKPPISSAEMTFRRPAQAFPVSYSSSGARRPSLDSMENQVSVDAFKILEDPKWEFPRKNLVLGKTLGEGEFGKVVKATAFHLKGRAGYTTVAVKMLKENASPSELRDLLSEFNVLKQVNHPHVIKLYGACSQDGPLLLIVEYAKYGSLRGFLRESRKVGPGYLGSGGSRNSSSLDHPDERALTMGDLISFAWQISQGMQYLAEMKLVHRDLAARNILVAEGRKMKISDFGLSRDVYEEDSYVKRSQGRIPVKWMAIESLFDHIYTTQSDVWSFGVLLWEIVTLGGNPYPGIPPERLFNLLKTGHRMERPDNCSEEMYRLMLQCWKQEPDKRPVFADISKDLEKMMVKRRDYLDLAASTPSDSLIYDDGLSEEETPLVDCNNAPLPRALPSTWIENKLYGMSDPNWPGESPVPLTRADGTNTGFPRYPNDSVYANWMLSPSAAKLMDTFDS
Chain of Tyrosine-protein kinase TXK (Homo sapiens) (P42681 whole entry): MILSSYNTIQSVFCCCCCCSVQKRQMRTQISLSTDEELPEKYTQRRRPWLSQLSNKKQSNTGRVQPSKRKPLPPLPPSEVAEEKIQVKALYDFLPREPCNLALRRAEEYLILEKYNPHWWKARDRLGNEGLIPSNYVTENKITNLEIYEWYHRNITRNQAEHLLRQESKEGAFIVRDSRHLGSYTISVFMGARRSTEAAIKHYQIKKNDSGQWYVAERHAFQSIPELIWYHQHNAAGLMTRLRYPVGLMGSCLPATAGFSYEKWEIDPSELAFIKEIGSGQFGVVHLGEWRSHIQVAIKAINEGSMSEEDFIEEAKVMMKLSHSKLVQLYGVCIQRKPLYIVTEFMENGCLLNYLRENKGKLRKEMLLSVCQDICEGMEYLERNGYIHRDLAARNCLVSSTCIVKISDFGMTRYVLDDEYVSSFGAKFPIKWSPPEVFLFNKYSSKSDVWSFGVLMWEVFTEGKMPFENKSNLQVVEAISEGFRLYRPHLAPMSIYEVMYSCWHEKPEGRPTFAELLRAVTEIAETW
Chain of Vascular endothelial growth factor receptor 2 (Homo sapiens) (P35968 whole entry): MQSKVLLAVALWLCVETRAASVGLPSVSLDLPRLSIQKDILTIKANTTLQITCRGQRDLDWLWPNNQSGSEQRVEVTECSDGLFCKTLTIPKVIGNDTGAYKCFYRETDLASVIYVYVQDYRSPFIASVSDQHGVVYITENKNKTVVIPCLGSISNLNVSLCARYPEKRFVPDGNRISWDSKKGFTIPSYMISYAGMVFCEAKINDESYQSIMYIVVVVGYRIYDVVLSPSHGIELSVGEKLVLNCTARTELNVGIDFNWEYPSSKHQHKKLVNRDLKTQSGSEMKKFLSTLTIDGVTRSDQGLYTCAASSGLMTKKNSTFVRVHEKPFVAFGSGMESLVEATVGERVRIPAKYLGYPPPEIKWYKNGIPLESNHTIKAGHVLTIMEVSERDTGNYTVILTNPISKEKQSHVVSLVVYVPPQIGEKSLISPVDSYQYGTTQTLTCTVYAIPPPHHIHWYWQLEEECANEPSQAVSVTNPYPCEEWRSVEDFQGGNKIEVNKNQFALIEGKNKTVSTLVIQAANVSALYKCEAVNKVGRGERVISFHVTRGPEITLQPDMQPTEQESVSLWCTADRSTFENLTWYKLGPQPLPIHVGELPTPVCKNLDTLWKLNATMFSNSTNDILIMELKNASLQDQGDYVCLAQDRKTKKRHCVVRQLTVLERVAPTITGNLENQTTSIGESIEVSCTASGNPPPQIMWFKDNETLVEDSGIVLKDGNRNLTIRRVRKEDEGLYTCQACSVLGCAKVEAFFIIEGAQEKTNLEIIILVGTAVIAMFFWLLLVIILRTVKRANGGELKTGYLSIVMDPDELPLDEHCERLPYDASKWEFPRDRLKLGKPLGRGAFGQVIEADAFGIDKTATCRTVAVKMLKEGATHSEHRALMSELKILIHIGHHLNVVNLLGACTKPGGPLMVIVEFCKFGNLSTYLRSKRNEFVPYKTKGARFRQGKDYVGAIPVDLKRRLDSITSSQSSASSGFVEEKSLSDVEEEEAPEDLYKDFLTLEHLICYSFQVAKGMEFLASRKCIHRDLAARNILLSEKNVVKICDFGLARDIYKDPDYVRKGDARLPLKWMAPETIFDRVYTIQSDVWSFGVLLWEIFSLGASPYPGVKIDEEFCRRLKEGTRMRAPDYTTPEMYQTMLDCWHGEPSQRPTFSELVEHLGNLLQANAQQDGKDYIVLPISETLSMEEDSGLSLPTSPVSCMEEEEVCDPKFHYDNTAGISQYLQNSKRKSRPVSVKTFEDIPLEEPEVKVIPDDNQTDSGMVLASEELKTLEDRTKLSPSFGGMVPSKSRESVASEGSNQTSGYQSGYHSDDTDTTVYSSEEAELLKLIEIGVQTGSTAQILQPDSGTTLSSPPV

Compound `CC(C)n1cnc(-c2ccccc2Nc2nc(Nc3ccc(N(C)C4CCN(C)CC4)cc3)ncc2Cl)n1` has a half-life [1] of 60.6 min, a CC50 (PC-3) of 5.59 µM and a CC50 (U-87 MG) of 3.01 µM. The CC50 (HeLa) was 199 nM, the CC50 (MGC-803) was 103 nM and the CC50 (SNU-16) was 149 nM. It also gave a CLint scaled [2] of 87.7 mL/min/kg, a CC50 (FaDu) of 79.8 nM and a CC50 (KYSE-510) of 117 nM. For the same compound, the CC50 (NAMALVA) was 494 nM, the inhibition [3] was 90% and the CC50 [4] was 119 nM. For the same compound, the CC50 (A549) was 293 nM, the inhibition [5] was 70% and the inhibition [6] was 70%. The CC50 (A-375) was 23.9 µM, the CC50 (HEL 92.1.7) was 457 nM and the CC50 (OVCAR-3) was 224 nM. The CC50 (MSTO-211H) was 451 nM, the CC50 (HT-29) was 504 nM and the half-life [7] was 387 min. The CC50 (NCI-H2052) was 1180 nM, the CC50 [8] was 1210 nM and the bioavailability [9] was 56.1%. It also gave a clearance [10] of 36.7 mL/min/kg, a half-life [11] of 28.3 min and a Cmax [12] of 56.3 ng/mL. It also gave a CC50 (MOLM-13) of 206 nM, a CC50 (HCC827) of 2050 nM and a CC50 (BXPC-3) of 382 nM. For the same compound, the inhibition [13] was “Active”, the CC50 (SNU-5) was 356 nM and the CC50 (COLO 205) was 350 nM. It also gave a half-life [14] of 396 min, an inhibition [15] of 70% and a CC50 (Calu-3) of 107 nM. It also gave a CC50 (Hep 3B2) of 81.2 nM, a CC50 (NCI-H226) of 1240 nM and a CC50 (EVSA-T) of 1150 nM. It also gave a CC50 (KU812 cell line) of 233 nM, a CC50 (HepG2) of 352 nM and an inhibition [16] of 70%.
